Assay results as given in ChEMBL document CHEMBL4219243, “Characterization of Protease-Activated Receptor (PAR) ligands: Parmodulins are reversible allosteric inhibitors of PAR1-driven calcium mobilization in endothelial cells” (Bioorg Med Chem, 2018).
pIC50: −log10 of the molar value. Activity calls are given as the source filed them. No cut-off for these calls is given here.

Key:
[1] = biological target: T1, Proteinase-activated receptor 1 (Homo sapiens) (UniProt P25116); test: (§1) Antagonist activity at PAR1 in human EAhy926 cells assessed as inhibition of TFLLRN-NH2-induced intracellular calcium mobilization pretreated for 15 mins followed by TFLLRN-NH2 addition measured at 5 secs interval for 250 secs by Fluo-4/AM dye based fluorescence assay; format: functional, cell-based; parameters: concentration or dose not given beside the values
T1 sequence (whole entry): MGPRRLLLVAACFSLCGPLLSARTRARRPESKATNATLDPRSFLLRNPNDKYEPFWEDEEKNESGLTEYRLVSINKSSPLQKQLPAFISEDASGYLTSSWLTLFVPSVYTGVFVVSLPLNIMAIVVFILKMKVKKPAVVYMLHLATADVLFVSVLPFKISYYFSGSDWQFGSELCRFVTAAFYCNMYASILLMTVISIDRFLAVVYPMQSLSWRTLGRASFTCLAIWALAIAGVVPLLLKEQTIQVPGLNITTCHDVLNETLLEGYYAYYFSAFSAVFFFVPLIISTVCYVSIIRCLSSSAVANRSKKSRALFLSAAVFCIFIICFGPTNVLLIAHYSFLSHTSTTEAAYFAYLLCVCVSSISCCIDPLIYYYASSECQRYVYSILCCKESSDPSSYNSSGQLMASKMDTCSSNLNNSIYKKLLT
Method in brief: (§2)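 EA.hy926 cells were used at passage 2–11, seeded at 25,000/well and grown 40–48 h at 37 °C to >80% confluence. Cells were loaded with Fluo-4/AM (2 μM) in HBSS-HEPES containing 2.5 mM probenecid, pH 7.4, for 40–50 min, then washed twice. Antagonist in 10% DMSO vehicle was added for 15 min at 37 °C before agonist. Agonist was 5 μM TFLLRN-NH₂; ex 485/em 525 nm.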

[2] = biological target: Proteinase-activated receptor 2 (Homo sapiens) (UniProt P55085); test: Antagonist activity at PAR2 in human EAhy926 cells assessed as inhibition of SLIGKV-NH2-induced intracellular calcium mobilization at 10 uM pretreated for 15 mins followed by SLIGKV-NH2 addition measured at 5 secs interval for 250 secs by Fluo-4/AM dye based fluorescence assay; format: functional, cell-based
Method in brief: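 EA.hy926 monolayers were Fluo-4/AM-loaded (2 μM, with 2.5 mM probenecid in HBSS-HEPES) and pretreated 15 min at 37 °C with 10 μM antagonist in 10% DMSO vehicle. They were then stimulated with 3.16 μM SLIGKV-NH₂. Fluorescence (485/525 nm) was read every 5 s. The peak rise over basal, divided by basal, was normalized to the vehicle well.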

[3] = biological target: T1, Proteinase-activated receptor 1 (Homo sapiens); test: Negative allosteric modulation of PAR1 in human EAhy926 cells assessed as inhibition of TFLLRN-NH2-induced intracellular calcium mobilization at 10 uM pretreated for 20 to 30 mins followed by compound washout and subsequent incubation for 10 mins prior to TFLLRN-NH2 addition measured at 5 secs interval for 250 secs by Fluo-4/AM dye based fluorescence assay; format: functional, cell-based
Method in brief: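 EA.hy926 cells grown 40–48 h to confluence, loaded with Fluo-4/AM in HBSS-HEPES with 2.5 mM probenecid for 40–50 min at 37 °C, washed. Antagonist or vehicle (10% DMSO) added for 20–30 min, then washed twice with buffer, 10 min at 37 °C each. TFLLRN-NH2 (5 μM) added; emission 525 nm (ex 485) read against basal.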

[4] = biological target: T2, Proteinase-activated receptor 1 (Homo sapiens, UniProt P25116); test: as §1; format: functional, cell-based; conditions: for pIC50: read-out: IC50; for IC50: read-out: pIC50 (converted); method in brief: as §2
T2 sequence (P25116 whole entry): T1 sequence (whole entry)

[5] = biological target: T1, Proteinase-activated receptor 1 (Homo sapiens); test: Antagonist activity at PAR1 in human EAhy926 cells assessed as inhibition of TFLLRN-NH2-induced intracellular calcium mobilization at 10 uM pretreated for 15 mins followed by TFLLRN-NH2 addition measured at 5 secs interval for 250 secs by Fluo-4/AM dye based fluorescence assay; format: functional, cell-based
[6] = biological target: Proteinase-activated receptor 2 (Homo sapiens) (UniProt P55085); format: functional, cell-based; conditions: 0.316 uM
[7] = biological target: T1, Proteinase-activated receptor 1 (Homo sapiens); conditions: 0.316 uM
[8] = biological target: T3, Proteinase-activated receptor 2 (Homo sapiens, UniProt P55085); test: Antagonist activity at PAR2 in human EAhy926 cells assessed as inhibition of SLIGKV-NH2-induced intracellular calcium mobilization pretreated for 15 mins followed by SLIGKV-NH2 addition measured at 5 secs interval for 250 secs by Fluo-4/AM dye based fluorescence assay; format: functional, cell-based
T3 sequence (P55085 whole entry): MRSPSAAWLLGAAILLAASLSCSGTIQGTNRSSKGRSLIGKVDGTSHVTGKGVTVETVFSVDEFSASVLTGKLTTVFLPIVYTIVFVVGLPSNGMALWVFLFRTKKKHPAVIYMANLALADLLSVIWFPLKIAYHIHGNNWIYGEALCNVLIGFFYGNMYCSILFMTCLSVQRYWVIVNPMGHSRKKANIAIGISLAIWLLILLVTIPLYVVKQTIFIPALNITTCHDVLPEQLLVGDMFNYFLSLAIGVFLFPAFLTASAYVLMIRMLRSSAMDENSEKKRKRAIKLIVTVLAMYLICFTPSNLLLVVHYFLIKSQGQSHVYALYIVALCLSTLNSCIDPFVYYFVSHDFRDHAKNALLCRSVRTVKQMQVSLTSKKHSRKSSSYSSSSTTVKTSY
Method in brief: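 EA.hy926 monolayers (25,000 cells/well, 40–48 h) were loaded with 2 µM Fluo-4/AM for 40–50 min at 37 °C in HBSS-HEPES with 2.5 mM probenecid, pH 7.4. Antagonist in 10% DMSO vehicle was added for 15 min at 37 °C, then SLIGKV-NH2 (5 µM for curves, 3.16 µM for selectivity). Read at ex485/em525, 20 basal scans. Peak RFU/basal was normalised to a same-column vehicle well; curves from ≥3 repeats fitted by 4-parameter regression.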

[9] = biological target: T1, Proteinase-activated receptor 1 (Homo sapiens); format: functional, cell-based; conditions: 0.316 uM

## CCCCC(=O)Nc1cccc(NC(=O)c2ccccc2Br)c1
[1]
  inhibition: 49%

## CCCC(=O)Nc1cccc(NC(=O)c2ccccc2Br)c1
[2]
  inhibition: inactive
[3]
  inhibition: Active
[4]
  pIC50: 6.07

## Clc1ccc(Cn2c(Cc3ccccc3)nc3ccccc32)cc1
[5]
  inhibition: inactive

## CCC(=O)Nc1cccc(NC(=O)c2ccccc2Br)c1
[4]
  pIC50: 5.48
  IC50: 3160 nM
[1]
  inhibition: 68%

## CCCCNc1cccc(NC(=O)c2ccccc2Br)c1
[2]
  inhibition: inactive
[3]
  inhibition: Active
[4]
  pIC50: 6.01

## C#CCCC(=O)Nc1cccc(NC(=O)c2ccccc2Br)c1
[4]
  pIC50: 4.09
  IC50: 100000 nM
[1]
  inhibition: 79%

## CCOC(=O)N[C@@H]1CC[C@@H]2[C@@H](C1)C[C@H]1C(=O)O[C@H](C)[C@H]1[C@H]2/C=C/c1ccc(-c2cccc(F)c2)cn1
[6]
  inhibition: inactive
[7]
  inhibition: inactive

## CC[C@H](C)[C@H](NC(=O)[C@H](CC1CCCCC1)NC(=O)c1ccno1)C(=O)NCc1ccccc1OC
[5]
  inhibition: inactive
[8]
  pIC50: 5.77

## CCCC(=O)Nc1cccc(NC(=O)c2ccccc2N=[N+]=[N-])c1
[4]
  pIC50: 4.03
[1]
  inhibition: 77%

## CC(C)CC(=O)Nc1cccc(NC(=O)c2ccccc2Br)c1
[3]
  inhibition: Active
[4]
  pIC50: 5.50
[1]
  inhibition: 74%

## CCOc1cc2c(c(F)c1OCC)C(=N)N(CC(=O)c1cc(N3CCOCC3)c(OC)c(C(C)(C)C)c1)C2 [ATOPAXAR]
[6]
  inhibition: inactive
[4]
  pIC50: 7.48
[1]
  inhibition: 94%

## C#CCCC(=O)NCC[C@H](NC(=O)[C@H](Cc1ccc(F)c(F)c1)NC(=O)Nc1ccc2c(CN3CCCC3)nn(Cc3c(Cl)cccc3Cl)c2c1)C(=O)NCc1ccccc1
[4]
  IC50: 316 nM
[1]
  inhibition: 76%

## NCC[C@H](NC(=O)[C@H](Cc1ccc(F)c(F)c1)NC(=O)Nc1ccc2c(CN3CCCC3)nn(Cc3c(Cl)cccc3Cl)c2c1)C(=O)NCc1ccccc1
[6]
  inhibition: inactive
[4]
  pIC50: 7.70
[9]
  inhibition: Active
